Measurements published in paper PMC4681656 (Organic & biomolecular chemistry, 2016).
Entries after “also recorded” stand apart in the source; their conditions may differ.

Columns and labels:
[1] = biological target: vimentin rod domain (residues 99-411) (Homo sapiens, UniProt P08670); test: Vimentin-arylquin binding assay by intrinsic arylquin fluorescence; settings: fluorescence titration
[2] = biological target: hERG potassium channel (Homo sapiens, UniProt Q12809); test: [3H]-dofetilide binding assay with hERG-HEK293 cell membranes
Sequence of hERG potassium channel (Q12809 whole entry): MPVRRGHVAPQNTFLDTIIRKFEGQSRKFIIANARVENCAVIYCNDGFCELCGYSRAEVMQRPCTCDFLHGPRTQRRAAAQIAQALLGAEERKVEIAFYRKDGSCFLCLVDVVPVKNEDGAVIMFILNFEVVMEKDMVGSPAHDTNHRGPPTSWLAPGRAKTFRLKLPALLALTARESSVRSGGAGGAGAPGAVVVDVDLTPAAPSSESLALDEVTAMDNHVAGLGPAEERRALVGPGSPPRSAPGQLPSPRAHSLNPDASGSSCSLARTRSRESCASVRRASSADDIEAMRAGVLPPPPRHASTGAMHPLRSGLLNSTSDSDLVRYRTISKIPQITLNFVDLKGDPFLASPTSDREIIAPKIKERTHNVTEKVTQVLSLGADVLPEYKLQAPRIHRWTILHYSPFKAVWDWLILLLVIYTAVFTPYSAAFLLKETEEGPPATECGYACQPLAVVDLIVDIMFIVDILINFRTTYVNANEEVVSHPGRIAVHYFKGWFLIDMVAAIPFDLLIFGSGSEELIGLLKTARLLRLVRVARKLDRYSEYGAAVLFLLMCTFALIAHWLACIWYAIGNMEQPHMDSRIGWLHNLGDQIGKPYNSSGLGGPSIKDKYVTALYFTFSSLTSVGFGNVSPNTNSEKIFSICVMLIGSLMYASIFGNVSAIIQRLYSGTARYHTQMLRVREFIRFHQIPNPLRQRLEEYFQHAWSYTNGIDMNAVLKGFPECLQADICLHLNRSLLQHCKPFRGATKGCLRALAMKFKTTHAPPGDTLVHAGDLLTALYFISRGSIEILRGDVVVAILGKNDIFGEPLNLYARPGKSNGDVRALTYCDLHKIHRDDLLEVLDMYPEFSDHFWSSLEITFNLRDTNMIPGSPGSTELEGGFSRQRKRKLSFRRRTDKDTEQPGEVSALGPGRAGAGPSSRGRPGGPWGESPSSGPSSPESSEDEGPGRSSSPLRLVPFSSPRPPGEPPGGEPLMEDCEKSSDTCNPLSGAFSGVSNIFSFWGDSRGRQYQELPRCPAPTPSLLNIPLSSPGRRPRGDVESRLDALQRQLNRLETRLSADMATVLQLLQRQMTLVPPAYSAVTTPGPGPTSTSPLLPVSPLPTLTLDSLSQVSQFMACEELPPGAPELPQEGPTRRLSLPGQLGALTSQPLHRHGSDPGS

[3] = system: Par-4 secretion from mouse fibroblasts; type: cell-based; settings: for fold induction at 0.5 µM: Mus musculus, Fibroblast, 24 h, read-out: Ratio of Par-4 Secretion by Arylquin Relative to Vehicle
How it was run: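 Cells exposed to test compound for 24 h. Conditioned medium and lysates were analysed by quantitative Western blot for Par-4 and Col1A1, with Col1A1 used to normalise secreted Par-4. Experiments were run in triplicate; data are mean ± standard deviation of at least three experiments, with Student t test.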

Sequence of vimentin rod domain (residues 99-411) (P08670 99-411): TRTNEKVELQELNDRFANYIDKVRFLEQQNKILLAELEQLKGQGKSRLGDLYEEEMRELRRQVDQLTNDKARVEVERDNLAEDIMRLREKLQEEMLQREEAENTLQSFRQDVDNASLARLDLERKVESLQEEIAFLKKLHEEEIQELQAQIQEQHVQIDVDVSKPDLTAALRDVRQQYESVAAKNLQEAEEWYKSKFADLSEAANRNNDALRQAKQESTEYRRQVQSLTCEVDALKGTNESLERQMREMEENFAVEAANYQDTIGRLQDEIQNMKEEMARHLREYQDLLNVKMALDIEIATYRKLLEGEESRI

| Structure (SMILES) | IC50 [2] | fold induction at 0.5 µM [3] | Par-4 secretion activity (in words) [3] | other results |
| --- | --- | --- | --- | --- |
| CN(C)c1ccc2cc(-c3ccccc3F)c(N)nc2c1 [1a, 3-(2-Fluorophenyl)-N^7,N^7-dimethylquinoline-2,7-diamine] |  |  |  | Stoichiometry at saturation [1]: 3-4 molecules per monomer of the rod domain |
| CN(C)c1ccc2cc(-c3cccc(F)c3)c(N)nc2c1 [1d, 3-(3-Fluorophenyl)-N^7,N^7-dimethylquinoline-2,7-diamine] | 1.59 ± 0.39 µM |  |  |  |
| CN(C)c1ccc2cc(-c3ccc(F)cc3)c(N)nc2c1 [1f, 3-(4-Fluorophenyl)-N^7,N^7-dimethylquinoline-2,7-diamine] | 30.2 ± 10.3 µM |  |  |  |
| CN(C)c1ccc2cc(-c3c(F)cccc3Cl)c(N)nc2c1 [1n, 3-(2-Chloro-6-fluorophenyl)-N^7,N^7-dimethylquinoline-2,7-diamine] |  | 2.4 |  |  |
| CN(C)c1ccc2cc(-c3c(Cl)cccc3Cl)c(N)nc2c1 [1o, 3-(2,6-Dichlorophenyl)-N^7,N^7-dimethylquinoline-2,7-diamine] |  | 2.4 |  |  |
| COc1ccccc1-c1cc2ccc(N(C)C)cc2nc1N [1r, 3-(2-Methoxyphenyl)-N^7,N^7-dimethylquinoline-2,7-diamine] |  | 1.7 |  |  |
| CN(C)c1ccc2cc(-c3ccccc3F)c(=O)[nH]c2c1 [compound 2, 7-(N,N-Dimethylamino)-3-(2-fluorophenyl)quinolin-2(1H)-one] | > 100 µM | 1.1 |  |  |
| CN(C)c1ccc2cc3c(nc(N)c4ccccc43)nc2c1 [compound 5, N^9,N^9-Dimethyldibenzo[b,f][1,8]naphthyridine-5,9-diamine] |  |  | inactive |  |
| CN(C)c1ccc2cc3c(nc2c1)[nH]c(=O)c1ccccc13 [compound 6, 9-(N,N-Dimethylamino)dibenzo[b,f][1,8]naphthyridin-5(6H)-one] |  |  | inactive |  |
| CN(C)c1ccc2cc(-c3ccccc3F)c(=S)[nH]c2c1 [compound 7, 7-(N,N-Dimethylamino)-3-(2-fluorophenyl)quinoline-2(1H)-thione] | > 100 µM | 1.7 |  |  |
| CN(C)c1ccc2cc(-c3ccccc3F)c(N3CCOCC3)nc2c1 [compound 10, 3-(2-Fluorophenyl)-N,N-dimethyl-2-morpholinoquinolin-7-amine] | 23.3 ± 3.05 µM | 1.8 |  |  |
| CN1CCN(c2nc3cc(N(C)C)ccc3cc2-c2ccccc2F)CC1 [compound 11, 3-(2-Fluorophenyl)-N,N-dimethyl-2-(4-methylpiperazin-1-yl)quinolin-7-amine] |  |  | high levels of Par-4 secretion |  |
| Nc1nc2ccccc2cc1-c1ccccc1F [compound 12, 3-(2-Fluorophenyl)quinolin-2-amine] | 14.6 ± 5.82 µM | 2.8 | high levels of Par-4 secretion |  |
| Nc1nc2cccc(F)c2cc1-c1ccccc1F [compound 13, 5-Fluoro-3-(2-fluorophenyl)quinolin-2-amine] |  |  | equipotent to 1a |  |
| Nc1nc2ccc(Cl)cc2cc1-c1ccccc1F [compound 16, 6-Chloro-3-(2-fluorophenyl)quinolin-2-amine] |  |  | equipotent to 1a |  |
| Nc1nc2cc(Cl)ccc2cc1-c1ccccc1F [compound 17, 7-Chloro-3-(2-fluorophenyl)quinolin-2-amine] |  |  | did not induce Par-4 secretion | Binding to vimentin rod domain (in words) ([1]; arylquin at 1 μM): did not bind the vimentin rod domain to a measurable extent; also recorded: fluorescence signal did not change in the titration |
